Consider four compounds from ChEMBL document CHEMBL1828518, “Arylazolylthioacetanilide. Part 8: Design, synthesis and biological evaluation of novel 2-(2-(2,4-dichlorophenyl)-2H-1,2,4-triazol-3-ylthio)-N-arylacetamides as potent HIV-1 inhibitors” (Eur J Med Chem, 2011).

Active and inactive are the calls of the source. The rule behind the calls is not given here. Where only a bound is given, the exact number is not on record here.

Data set [1] deals with Human immunodeficiency virus 1. Kind of data set: Antiviral activity against HIV-1 3B harboring RT Y181C mutant infected in human MT4 cells assessed as inhibition of virus-induced syncytium formation after 5 days by MTT assay. The class given is functional, organism-based. A digest of the protocol: (§1)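 Exponentially growing MT-4 cells, pelleted and resuspended at 6 × 10⁵ cells/mL, were infected with virus stock at 100-300 CCID50. Test compounds were added at infection as serial fivefold dilutions, in triplicate wells. After 5 days, viability was read by MTT reduction at 540 and 690 nm using the median OD of three wells.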

The test system of data set [2] is Human immunodeficiency virus 1. Kind of data set: Antiviral activity against HIV-1 3B harboring RT Y188L mutant infected in human MT4 cells assessed as inhibition of virus-induced syncytium formation after 5 days by MTT assay. It counts as functional, organism-based. A digest of the protocol:
as §1
On the technique in general: Tetrazolium assays rely on reduction of a dye to a coloured formazan, in cell work by metabolically active cells.

Data set [3] deals with Human immunodeficiency virus 1. Put plainly: Antiviral activity against HIV-1 3B harboring RT F227L and V106A mutant infected in human MT4 cells assessed as inhibition of virus-induced syncytium formation after 5 days by MTT assay. The class given is functional, organism-based. A digest of the protocol:
as §1

Data set [4] has as its system Human immunodeficiency virus 1. Kind of data set: Antiviral activity against HIV-1 3B harboring RT K103N and Y181C mutant infected in human MT4 cells assessed as inhibition of virus-induced syncytium formation after 5 days by MTT assay. It counts as functional, organism-based. A digest of the protocol: as §1
Data set [5] has as its system Human immunodeficiency virus 1. Put plainly: Ratio of EC50 for HIV-1 3B harboring RT K103N mutant infected in human MT4 cells to EC50 for wild type HIV-1 3B infected in human MT4 cells. It counts as functional. A digest of the protocol:
(§2)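 Fold resistance is the EC50 against the drug-resistant strain divided by the EC50 against wild-type HIV-1 IIIB. Both values come from the same MT-4 assay: 5-day infection, MTT viability read-out, and serial fivefold compound dilutions in triplicate wells.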

Data set [6] has as its system Human immunodeficiency virus 1. Put plainly: Ratio of EC50 for HIV-1 3B harboring RT E138K mutant infected in human MT4 cells to EC50 for wild type HIV-1 3B infected in human MT4 cells. The class given is functional. A digest of the protocol:
as §2

For data set [7], the system named is Human immunodeficiency virus 1. Kind of data set: Ratio of EC50 for HIV-1 3B harboring RT L100I mutant infected in human MT4 cells to EC50 for wild type HIV-1 3B infected in human MT4 cells. The class given is functional. A digest of the protocol:
as §2

Data set [8] addresses Human immunodeficiency virus type 1 reverse transcriptase (Human immunodeficiency virus 1, UniProt Q72547). Kind of data set: Inhibition of HIV-1 reverse transcriptase assessed as inhibition of biotin-dUTP incorporation […] by colorimetry. A digest of the protocol: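 Purified recombinant HIV-1 RT with a […] template primer. Read-out is colorimetric detection of biotin-dUTP incorporated into the homopolymer template primer, with nucleotides linked to the microtiter plate.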

In data set [9] the test system is Human immunodeficiency virus 1. Kind of data set: Antiviral activity against HIV-1 3B infected in human MT4 cells assessed as inhibition of virus-induced syncytium formation after 5 days by MTT assay. It counts as functional, organism-based. Conditions: Human immunodeficiency virus 1, 3B, MT4, 120 h. A digest of the protocol: (§3)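 MT-4 cells (exponentially growing, spun 5 min at 1000 rpm, resuspended at 6 × 10⁵ cells/mL) infected with HIV-1 IIIB or HIV-2 ROD at 100–300 CCID50. Compounds added at infection in triplicate wells as serial fivefold dilutions, with untreated infected and mock-infected controls. Viability read by MTT at 540 and 690 nm after 5 days, from the median OD of three wells.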

Data set [10] deals with Human immunodeficiency virus 2. Kind of data set: Antiviral activity against HIV-2 ROD infected in human MT4 cells assessed as inhibition of virus-induced syncytium formation after 5 days by MTT assay. It counts as functional, organism-based. Conditions: Human immunodeficiency virus 2, ISOLATE ROD, MT4, 120 h. A digest of the protocol: as §3
Data set [11] can be described thus: Cytotoxicity against human MT4 cells assessed as cell viability after 5 days by MTT assay. It counts as cell-based. A digest of the protocol:
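MT-4 cells at 6 × 10⁵ cells/mL, mock-infected with culture medium and run in parallel with the antiviral plates. Test compounds given as serial fivefold dilutions in triplicate wells. After 5 days viability read by MTT reduction to formazan at 540 and 690 nm, using the median OD of three wells.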

A short description of data set [12]: Selectivity index, ratio of CC50 for human MT4 cells to EC50 for HIV-1 3B infected in human MT4 cells. The class given is toxicity, cell-based. Conditions: uninfected and infected with HIV-1 3B, read-out: Ratio CC50/EC50. A digest of the protocol:
(§4)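 Selectivity index calculated as CC50 divided by EC50. Both values come from MTT readings taken 5 days after infection, on mock-infected and virus-infected MT-4 cells run in parallel.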

Data set [13] in a line: Selectivity index, ratio of CC50 for human MT4 cells to EC50 for HIV-2 ROD infected in human MT4 cells. The class given is toxicity, cell-based. Conditions: uninfected and infected with HIV-2 ROD, read-out: Ratio CC50/EC50. A digest of the protocol:
as §4

For data set [14], the system named is Human immunodeficiency virus 1. Kind of data set: Antiviral activity against HIV-1 3B harboring RT E138K mutant infected in human MT4 cells assessed as inhibition of virus-induced syncytium formation after 5 days by MTT assay. The class given is functional, organism-based. Conditions: Human immunodeficiency virus 1, 3B, MT4, 120 h. A digest of the protocol: as §1

Data set [15] concerns Human immunodeficiency virus 1. Kind of data set: Antiviral activity against HIV-1 3B harboring RT K103N mutant infected in human MT4 cells assessed as inhibition of virus-induced syncytium formation after 5 days by MTT assay. It counts as functional, organism-based. Conditions: Human immunodeficiency virus 1, 3B, MT4, 120 h. A digest of the protocol: as §1
Data set [16] has as its system Human immunodeficiency virus 1. Kind of data set: Antiviral activity against HIV-1 3B harboring RT L100I mutant infected in human MT4 cells assessed as inhibition of virus-induced syncytium formation after 5 days by MTT assay. The class given is functional, organism-based. To be noted: Human immunodeficiency virus 1, 3B, MT4, 120 h. A digest of the protocol: as §1

One may read the IC50 as the concentration that gives 50% inhibition. Usually EC50 stands for the concentration needed to bring the measured effect to its halfway point. By CC50 is commonly meant the concentration that lowers cell viability or growth by half. For the compound `COC(=O)c1ccc(NC(=O)CSc2ncnn2-c2ccc(Cl)cc2Cl)c(Br)c1`, the inhibition result in data set [1], in data set [2], in data set [3] and in [4] was “inactive” throughout. Further, the “Ratio EC50” value was 2.2 in data set [5], “>=4.3” in [6] and 2 in [7]. In data set [8], the IC50 was 385 µM. The concentration giving a half-maximal response (EC50) was 4.13 µM in [9]; > 59.3 µM in data set [10]; ≥ 15.2 µM in [14]; 7.73 µM in data set [15]; 6.95 µM in data set [16]. Further, the cytotoxic concentration (CC50) at 120 h in data set [11] is 59.3 µM. The selectivity ratio in data set [12] is 14; in [13], < 1.
Consider `CCOC(=O)c1ccc(NC(=O)CSc2ncnn2-c2ccc(Cl)cc2Cl)c(Br)c1`, for which the inhibition result in data set [1], in [2], in data set [3] and in [4] was “inactive” each time. Also, the “Ratio EC50” value was 1.6 in [5], >6.7 in data set [6] and 1.9 in data set [7]. The IC50 in [8] was found to be 297 µM. Besides, the 50% effective concentration (EC50) is 4.68 µM in data set [9]; > 33.1 µM in [10]; > 38.7 µM in data set [14]; 9.54 µM in [15]; 10.8 µM in data set [16]. Further, in data set [11], the cytotoxic concentration (CC50) at 120 h amounted to 33.1 µM. Besides, the values for the selectivity ratio in data set [12] and in data set [13] were 7 and < 1, respectively.
Take `O=C(CSc1ncnn1-c1ccc(Cl)cc1Cl)Nc1cccnc1Cl`: the inhibition result in data set [1], in data set [2], in data set [3] and in [4] was “inactive” in each case. The figures for the “Ratio EC50” value in data set [5], in [6] and in [7] were 2.8, 4.3 and 4.4, respectively. Besides, the concentration giving a half-maximal response (EC50) was 4.99 µM in data set [9]; > 98.5 µM in data set [10]; 6.79 µM in [14]; 10.5 µM in data set [15]; 15.4 µM in data set [16]. In addition, the CC50 at 120 h in data set [11] is 98.5 µM. Moreover, the selectivity ratio was 20 in data set [12] and < 1 in [13].
`O=C(CSc1ncnn1-c1ccc(Cl)cc1Cl)Nc1ccccc1[N+](=O)[O-]`: the inhibition entry in data set [1], in data set [2], in data set [3] and in data set [4] was “inactive” throughout. Moreover, the “Ratio EC50” value in data set [5] is recorded as 1.8; in data set [6], 2.3; in [7], 2.1. For the same compound, the IC50 in data set [8] is > 471 µM. For the same compound, the EC50 in [9] was 2.78 µM; in [10], > 187 µM; in data set [14] it was 9.45 µM; in data set [15] it was 7.42 µM; in data set [16], 8.51 µM. Further, the half-maximal cytotoxic concentration (CC50) at 120 h in data set [11] came to 187 µM. The selectivity ratio in data set [12] was 67; in [13], < 1.
